# Bioassay records: PubChem, several laboratories
# Rows were chosen to be rich in hits. Some 1.6% of all compounds tested hit in one or more screens of this group.
# proCasp3 act = activators of human procaspase-3 | P42574 | recombinant procaspase-3 D3A, Ac-DEVD-pNA absorbance 405 nm | activation, % at 8.5 µM | 330,000 compounds, 0.11% hits | AID 463141;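 active = activation above the mean of all tested compounds plus 3 SD, cut at about 21% in these data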
# Target sequence (P42574 whole entry D9A/D28A/D175A): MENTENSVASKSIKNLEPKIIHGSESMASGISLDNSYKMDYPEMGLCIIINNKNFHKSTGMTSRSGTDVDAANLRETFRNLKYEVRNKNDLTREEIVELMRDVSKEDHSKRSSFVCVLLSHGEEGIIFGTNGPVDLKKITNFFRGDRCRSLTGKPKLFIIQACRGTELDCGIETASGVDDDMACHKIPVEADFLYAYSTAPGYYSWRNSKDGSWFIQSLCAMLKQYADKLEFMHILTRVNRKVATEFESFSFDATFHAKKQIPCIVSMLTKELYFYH
#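 assay system = Procaspase-3 D3A mutant | signal = absorbance at 405 nm, 0 and 120 min | times = 1 h preincubation plus 2 h reaction at 25 °C | repeats = single replicate | read-out = % activation between DMSO and enzyme-spiked controls | medium = Zinc-free HEPES saline buffer with Triton X-100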
# KLK7 zymogen act = activators of human kallikrein-7 zymogen; P49862; purified proKLK7, EDANS-DABCYL substrate fluorescence; 100% is mature enzyme control, 0% vehicle; activation, % at 7 µM; 370,000 compounds, 0.9% hits;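 active = activation above the mean of all tested compounds plus 3 SD, computed per campaign excluding outliers beyond control limits, cut at about 13% in these data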
# Target sequence (P49862 whole entry, looked up): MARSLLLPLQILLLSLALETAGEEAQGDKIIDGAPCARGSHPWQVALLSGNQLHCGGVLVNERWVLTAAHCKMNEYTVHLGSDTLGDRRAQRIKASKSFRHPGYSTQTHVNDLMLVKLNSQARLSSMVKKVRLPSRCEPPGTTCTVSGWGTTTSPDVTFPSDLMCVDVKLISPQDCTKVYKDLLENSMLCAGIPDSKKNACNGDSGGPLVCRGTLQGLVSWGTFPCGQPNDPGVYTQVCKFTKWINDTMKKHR
# Neddylation inh = inhibitors of human cullin neddylation. P61081+Q13564. TR-FRET cullin neddylation, biochemical. calls only at 25 µM. 360,000 compounds, 0.58% hits; in the data active = inhibition above about 36%
# procasp7 counter = counter-screen for procaspase-3 activators: activators of human procaspase-7; recombinant procaspase-7, Ac-DEVD-pNA absorbance 405 nm; D23A/D198A/D206A triple mutant, cannot self-cleave; scale: DMSO 0, 5 µM enzyme 100; activation, % at 8.5 µM; 330,000 compounds, 0.093% hits; AID 463210;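 active = percent activation above the screen-wide mean plus 3 SD, cut at about 25% in these data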
#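 signal = Epi-absorbance of released pNA at 405 nm, two timepoints | assay system = Uncleavable procaspase-7 mutant enzyme | reagent = Ac-DEVD-pNA substrate, 400 µM as added | times = 1 h enzyme–compound preincubation and 2 h substrate reaction, both 25 °C | benchmarks = low DMSO alone, high DMSO plus 5 µM PC-7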
# proKLK7 act conf = proKLK7 activation, confirmation | shares compounds with KLK7 zymogen act | 3,200 compounds, 68% hits | AID 686949 | purified proKLK7, EDANS-DABCYL substrate fluorescence; scaled: vehicle 0, mature enzyme 100 | activation, % at 7 µM;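 active = activation, as change over the incubation, above the mean of all tested compounds plus 3 SD, cut at about 13% in these data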
# EDANS-DABCYL int = fluorescence interference counter-screen for KLK7 activators | shares compounds with KLK7 zymogen act | EDANS-DABCYL substrate fluorescence interference, no enzyme, 4 h; solvent 0%, active enzyme control 100% | 3,200 compounds, 80% hits | activation, % at 7 µM;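 active = activation above the all-compound mean plus 3 SD, ignoring values outside control-based bounds, cut at about 4.8% in these data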;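 also: value is the 4 h activation minus the activation read at time zero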
# EDANS interf = optically interferes with EDANS-DABCYL fluorescence, kallikrein-7 activator counter-screen | 250 compounds, 20% hits | shares compounds with KLK7 zymogen act | EC50, µM | EDANS-DABCYL peptide fluorescence interference, no enzyme;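 active = compounds that raise the fluorescence signal in this interference counterscreen, with EC50 at or below 10 µM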;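 also: intact quenched peptide substrate alone read at 355 nm excitation and 520 nm emission; signal is fluorescence gain from T0 to T4 after four hours at room temperature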
# Numbers stand for hits; i = inactive; nt = no result shown; ! = a repeat was not active.
SMILES,proCasp3 act,KLK7 zymogen act,Neddylation inh,procasp7 counter,proKLK7 act conf,EDANS-DABCYL int,others
Cc1ccc(-c2cc(C(=O)NCc3ccco3)c3ccccc3n2)o1,i,18.1,i,i,i,i,
COc1ccc(OC)c(/C=C/C(=O)OCC(=O)Nc2ccc(Cl)c(S(=O)(=O)N(C)C)c2)c1,i,i,nt,i,nt,nt,
Cc1sc(NC(=O)c2ccco2)c(C(c2ccncc2)N2CCOCC2)c1C (stereo not given),i,i,i,i,nt,nt,
O=C(CN(Cc1ccco1)C(=O)CNS(=O)(=O)c1ccc(Cl)cc1)NCc1ccc(F)cc1,i,i,i,i,nt,nt,
CC(C)(C)NC(=O)C[C@H]1C[C@H](C(=O)N2CCOCC2)[C@@]2(C)c3[nH]c4cc(-c5ccco5)ccc4c3CCN2C1=O,i,nt,nt,i,nt,nt,
O=c1nc2ccc(Cl)cn2c2ccc(S(=O)(=O)N3CCOCC3)cc12,i,20,nt,i,70,78,
CCC(=O)OCc1cc(=O)oc2ccc3ccccc3c12,i,22,nt,i,i,i,
O=C(c1ccc2c(c1)CCC2)N1CCN(Cc2ccccc2)CC1,nt,i,i,nt,nt,nt,
CC1(C)CC(=O)C2=C(C1)N(CCN1CCOCC1)C1=C(C(=O)CC(C)(C)C1)C2c1cccc(Cl)c1,i,26,nt,i,i,8.1,
CC(C)(C)OC(=O)N1C[C@@]23C[C@H](c4cccc(F)c4)[C@@H](C[C@@H]2S1(=O)=O)O3,nt,i,nt,nt,nt,nt,
COc1ccc2c(C(=O)NCCCCO)c(-c3ccc(S(C)(=O)=O)cc3)sc2c1,i,48.6,i,i,65.2,82.2,
O=C(c1ccc(Cl)cc1)N1CCC(Oc2cccnc2)CC1,nt,i,nt,nt,nt,nt,
COC(=O)N/N=C/c1cc(Cl)cc(Cl)c1OCc1ccc(F)cc1,i,i,i,i,nt,nt,
CC1=Nc2ccc(C)cc2/C1=C/c1c(N)n2oc(C)cc2nc1=O,i,48!,i,i,25,35,
CSc1nc2[nH]c3c(c2c2nnnn12)CCCC3,i,14,nt,i,i,9.8,
CCn1c(CSc2nccn2C)nc2cc(C(=O)O)ccc21,i,nt,i,i,nt,nt,
CN(C)c1ccc2nc3ccc(=O)cc-3sc2c1,nt,54,i,nt,143,133,
COCCn1nnnc1C(c1cc2cccc(C)c2[nH]c1=O)N1CCN(c2ccccc2F)CC1 (stereo not given),i,20,i,i,17,17,
CCc1cc(=O)oc2c3c(cc(OCC(=O)NCc4ccncc4)c12)OC(C)(C)CC3,i,i,nt,i,nt,nt,
CN(C)CCCn1c(N)c(S(=O)(=O)c2ccccc2)c2nc3ccccc3nc21,i,69,nt,i,i,i,
O=C(Nc1cccc2c1C(=O)NC2=O)c1ccc(S(=O)(=O)N2CCCC2)cc1,i,22,nt,i,258,264,
C=CCNS(=O)(=O)c1ccc(C(=O)OCc2cc(=O)oc3cc(OC)ccc23)cc1,i,i,i,i,nt,nt,
CC(C#N)(NC(=O)COC(=O)c1ccccc1NCCO)C1CC1 (stereo not given),i,19,nt,i,25,34,
O=C(NCCN1CCC(n2c(=O)[nH]c3cc(Cl)ccc32)CC1)c1ccc(F)cc1,nt,i,nt,nt,nt,nt,
CC1(C)Cc2c(sc(NC(=O)c3ccc(S(=O)(=O)N4CCCCCC4)cc3)c2C(N)=O)C(C)(C)N1,i,31,i,i,33,31,
SMILES,proCasp3 act,KLK7 zymogen act,Neddylation inh,procasp7 counter,proKLK7 act conf,EDANS-DABCYL int,others
CC(C)(C)C(=O)Nc1ccc(/C=C/C(=O)c2ccco2)cc1,i,78,i,i,53,48,
COc1ccccc1N1C(=O)S/C(=C\c2ccc(C)s2)C1=O,i,i,i,i,nt,nt,
COC(=O)COc1ccc(-c2ccccc2)cc1C=O,i,13.6,i,i,i,i,
CC(C)CC(CO)N1CCN(C(=O)c2cccc(Cl)c2)CCC1=O (stereo not given),i,i,i,i,nt,nt,
C=CC[C@H](CC(=O)N(CCO)Cc1ccccc1)C(=O)N[C@H](C)COC(=O)[C@@H](CC=C)Cc1ccc(F)cc1,i,i,i,i,nt,nt,
COc1ccccc1CNC(=O)c1c(N)n(CCCN2CCOCC2)c2nc3ccccc3nc12,nt,i,nt,nt,nt,nt,
CC1(C)C(=O)Nc2ccccc2N1C(=O)COc1ccc(C#N)cc1,i,i,i,i,nt,nt,
COc1ccc(-c2cncc3nccn23)cc1OC,nt,i,i,nt,nt,nt,
CCN1CCN(C(=O)c2cc(COc3ccc(F)c(F)c3)on2)[C@@H](C)C1=O,nt,i,i,nt,nt,nt,
COc1ccccc1N1CCN(N=Cc2ccccc2Br)CC1,nt,i,nt,nt,nt,nt,
c1ccc2nc3c(nc2c1)OCC1CCCCN31 (stereo not given),i,16,nt,i,18,28,
Cc1cccc(C(=O)Nc2nc3ncccn3c2-c2ccc(F)c(F)c2)c1,nt,i,nt,nt,nt,nt,
Nc1cccc2c1C(=O)N(Cc1cccc(Cl)c1)C2=O,i,27,nt,i,i,i,
C[n+]1ccc(/C=C/c2c[nH]c3ccc(F)cc23)cc1,nt,15,i,nt,i,14,
CCOc1ccc(N(CC(=O)Nc2ccc(OC)cc2)S(=O)(=O)c2c(C)noc2C)cc1,i,i,i,i,nt,nt,
COc1cc2c(cc1OC)C(Cc1ccc(O)cc1)N(C)CC2 (stereo not given),i,17.5,i,i,68.3,89.8,
C[C@H](O)[C@@H]1CN2CCc3ccc(N4CCOCC4)cc3[C@@H]2C[C@@H]1N(C)CC1CCCCC1,nt,i,nt,nt,nt,nt,
COc1ccc(/C=C2/C(=O)N(c3nc4ccccc4s3)N=C2CSc2ccc(Cl)cc2)cc1,i,i,i,i,nt,nt,
Cc1ccc(S(=O)(=O)ON2C(=O)c3cccc4cccc(c34)C2=O)cc1,i,19,nt,i,i,39,
OC1C2COC(O2)C2OC(c3ccccc3)OC12 (stereo not given),nt,i,i,nt,nt,nt,
O=S(=O)(O)c1ccc(N2N=C(c3ccccc3)CC2c2ccccc2)cc1 (stereo not given),i,56.0,i,i,71.7,65.5,
CC(C)C[C@@H](CN)NC(=O)c1nc[nH]c1C(=O)N[C@@H](CC(=O)O)C(=O)CNC[C@H](C)NC(=O)c1nc[nH]c1C(=O)N[C@@H](CC(=O)O)C(=O)O,nt,i,i,nt,nt,nt,
COc1ccc(CNC(=O)COC(=O)c2cc(C)nc3ccccc23)cc1,i,i,i,i,nt,nt,
c1ccc2nc(N3CCCC3)c(N3CCCCC3)nc2c1,nt,i,i,nt,nt,nt,
COc1cc2c(cc1OC)C(Cc1ccc(O)cc1)NCC2 (stereo not given),i,i,i,i,nt,nt,
SMILES,proCasp3 act,KLK7 zymogen act,Neddylation inh,procasp7 counter,proKLK7 act conf,EDANS-DABCYL int,others
COCCn1nnnc1C(c1ccccc1OC)N1CCN(c2ccccc2F)CC1 (stereo not given),i,i,i,i,nt,nt,
O=C(CSc1nnc(-c2cccc(Cl)c2)n1Cc1ccco1)c1ccc(F)cc1,nt,i,nt,nt,nt,nt,
Cc1cc(=O)c2c(N(C)C)cccc2[nH]1,nt,82,nt,nt,57,69,
Cc1nnc(NC(=O)c2cc(-c3ccco3)nc3ccccc23)s1,i,23.5,i,i,i,9.9,
CCOC(=O)C1CCN(C(=O)c2cc3c(=O)n4ccccc4nc3s2)CC1,i,42,nt,i,68,71,
CCc1cc(=O)oc2c3c(cc(OCC(=O)NCCN4CCOCC4)c12)OC(C)(C)CC3,i,39,nt,i,i,i,
CCOC(=O)C1CCN(c2cc3c(cc2NC(=O)c2cc(OC)ccc2Br)n(C)c(=O)n3C)CC1,i,19,nt,i,25,31,
CCNC(=O)/C(C#N)=C/c1c(N2CCN(c3ccc(OC)cc3)CC2)nc2c(C)cccn2c1=O,i,i,i,i,nt,nt,
